High-throughput results: PubChem BioAssay, several laboratories
A selection: hits, their analogues and other compounds. The true share with any hit is near 0.99%.
GSK3 alpha inh: human GSK-3 alpha kinase inhibition. P49840. ADP-Glo luminescence, 60 min. inhibition, % at 10 µM. actives 0.1% (n = 320,000);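 active means more than half of replicates show inhibition above 20%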;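 further: GST-tagged GSK-3 alpha with peptide substrate and 25 µM ATP; 0% = DMSO neutral wells and 100% = GW8510 positive control wells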
STK33 inh: inhibitors of human STK33 kinase; Q9BYT3; purified STK33, MBP phosphorylation, ADP-Glo luminescence; inhibition, % at 10 µM; actives 0.073% (n = 320,000); AID 2661;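 active means inhibition at or above 25%, using the most active replicate where run in duplicate; inactive means inhibition below 25%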
Target sequence (Q9BYT3 whole entry, looked up): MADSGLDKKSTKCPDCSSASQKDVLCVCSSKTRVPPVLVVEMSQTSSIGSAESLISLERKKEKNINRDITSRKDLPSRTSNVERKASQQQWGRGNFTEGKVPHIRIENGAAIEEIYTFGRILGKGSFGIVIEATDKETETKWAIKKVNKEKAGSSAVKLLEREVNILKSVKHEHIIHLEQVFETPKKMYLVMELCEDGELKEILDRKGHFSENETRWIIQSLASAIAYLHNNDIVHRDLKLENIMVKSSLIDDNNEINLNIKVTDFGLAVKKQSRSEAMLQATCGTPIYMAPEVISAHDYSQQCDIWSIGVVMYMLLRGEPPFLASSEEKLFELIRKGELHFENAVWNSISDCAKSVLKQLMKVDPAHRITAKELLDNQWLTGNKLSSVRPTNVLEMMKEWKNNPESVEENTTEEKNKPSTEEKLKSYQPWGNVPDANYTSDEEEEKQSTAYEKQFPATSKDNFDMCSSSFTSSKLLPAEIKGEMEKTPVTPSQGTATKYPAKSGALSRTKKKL
Dyrk1A ADPGlo: Dyrk1A (rat) kinase inhibition. inhibition, % at 12.5 µM. AID 504441. ADP-Glo luminescence, NFATc1 peptide. Q63470. actives 0.43% (n = 310,000); in the data active means inhibition above about 50%;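 further: plate controls were vehicle with enzyme for no effect and no enzyme for full effect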
Arr AP2 block: blocks beta-arrestin peptide binding to AP2 adaptin; FITC-arrestin peptide / GST-AP2 beads, flow cytometry; AP2 beta2 appendage carries R879A mutation; inhibition, % at 10 µM; actives 0.31% (n = 340,000);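 active means inhibition above a set limit, near 3 SD of compounds lacking own fluorescence, cut at about 54% in these data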;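 further: plate controls were DMSO wells for no effect and 5 µM unlabelled arrestin peptide for full effect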
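Test system: GST-tagged AP2 beta2-adaptin appendage (R879A) on 4 µm glutathione beads; also added: fluorescein-tagged arrestin peptide at 50 nM final; timing: 12 min plus 1 h, RT; signal: flow cytometry, FL1 (488/535 nm); read-out: percent drop in bead-associated FITC signal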
GSK3beta inhib: human GSK3beta kinase inhibition; P49841; GST-GSK3beta kinase, ADP-Glo luminescence, 60 min; hits give low values; activity score (negative = inhibition), % at 10 µM; actives 0.038% (n = 300,000); AID 2097;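 active means more than half of replicate wells score below -50%, meaning over 50% inhibition versus plate controls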;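 further: 0% = median DMSO wells and -100% = median GW8510 positive control wells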
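test system = GST-tagged human GSK3beta kinase, cell-free | reagent = 25 µM ATP with peptide substrate | dosing = one dose of 10 µM per compound | schedule = 60 min reaction, RT | detection = luminescent ADP-Glo measurement of ADP formed | control set = DMSO neutral wells and GW8510 at 20 µM as positive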
Rin1 Abl inh: blocks binding of human Rin1 to Abl; AID 588664; inhibition, % at 7.35 µM; actives 0.4% (n = 360,000); TR-FRET Rin1/Abl binding, biochemical; in the data active means inhibition above about 5%, passing the limit was not always enough
Rin1 Abl conf: confirmation of inhibitors of human Rin1-Abl interaction; AID 602124; shares compounds with Rin1 Abl inh; actives 49% (n = 1,300); TR-FRET Rin1-Abl binding, purified proteins; inhibition, % at 7.35 µM
GFP quencher: quenches GFP fluorescence, counter-screen for Rin1-Abl inhibitors; shares compounds with Rin1 Abl inh; inhibitors/quenchers counterscreen; inhibition, % at 6.75 µM; actives 8.5% (n = 1,300);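 further: ABL1-eGFP fusion protein alone without its partner RIN1-SBP; 0% = protein with vehicle and 100% = wells lacking protein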
GFP quench DR: GFP fluorescence interference dose response; shares compounds with Rin1 Abl inh; GFP fluorescence interference/quenching counterscreen; IC50, µM; 230 tested, under 10 active; AID 602182; call rule not given here;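 further: ABL1-eGFP fusion protein alone without its RIN1 binding partner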
* = called active by the depositor; . = no result shown. Unless noted, no stated cut-off is given here; in the data, active means inhibition above about 6.5%; inactive means the rest.

SMILES	GSK3 alpha inh	STK33 inh	Dyrk1A ADPGlo	Arr AP2 block	GSK3beta inhib	Rin1 Abl inh	Rin1 Abl conf	GFP quencher	others
COc1ccc2ncc(S(=O)(=O)c3ccccc3)c(N3CCC4(CC3)OCCO4)c2c1	9.5	1.3	27.1	-5.8	-12.9	8.2*	3.9	0.6
O=c1cc(-c2ccc(O)c(O)c2)oc2c(C3O[C@H](CO)[C@@H](O)[C@H](O)[C@H]3O)c(O)cc(O)c12 (some centres not stated)	0.7	2.7	17.7	7.1	3.2	22.4*	37.0*	14.0*
CC[C@]12c3[nH]c4ccc(OC)cc4c3CCN1C(=O)C(CC(=O)NCCCN(C)C)C[C@@H]2C(=O)N1CCN(C(=O)c2ccco2)CC1 (some centres not stated)	.	.	-10.8	25.6	.	21.1*	22.2*	0.3	GFP quench DR=>67.5
O=C(NCCc1ccc(Cl)cc1)c1cccc(NC2=NC3CS(=O)(=O)CC3S2)c1 (configuration not stated)	-0.2	0.4	5.2	7.3	3.3	8.4*	8.0*	0.2
COc1ccc(Cl)cc1NC(=O)CN(C)C(=O)/C=C/c1ccco1	-0.8	7.8	-3.2	-9.0	.	0.3	.	.
Cc1c(C(=O)N/N=C/c2ccccc2)[nH]c2ccc(Cl)cc12	-1.1	-2.4	-0.2	-0.9	0.9	-3.2	.	.
CC1NC(=O)NC1CCCCC(=O)O (configuration not stated)	-1.5	-1.6	-2.0	-0.3	-0.8	8.1*	9.0*	0.2
O=C(CN1C(=O)NC2(CCOc3ccccc32)C1=O)NCc1ccccc1 (configuration not stated)	-1.3	-1.5	3.3	1.3	.	3.9	.	.
O=C1NCC(O)=C1C=NC12CC3CC(CC(C3)C1)C2	6.6	-1.5	-2.5	10.7	0.1	31.1*	22.6*	0.3	GFP quench DR=>67.5
COc1cc(CNCc2ccccc2)c(Br)cc1OC1CCCC1	1.4	-0.8	0.3	-11.5	0.1	8.8*	5.3	-1.0
COc1cc2c(cc1OC)CN(CC(=O)Nc1cccc(C)c1)CC2	-0.8	-0.1	0.8	15.6	-3.7	6.5*	1.6	-0.4
CC(=O)NC1=NN(C(C)=O)C(C)(c2ccco2)S1 (configuration not stated)	2.6	6.7	-4.3	27.9	0.3	8.7*	-3.2	0.6
COC(=O)COc1cccc(NC(=O)COc2ccccc2)c1	0.1	-2.1	12.8	-3.3	2.9	7.5*	-0.9	-0.5
CC1NC(=O)NC1CCCCCC(=O)Nc1ccc(F)c(Cl)c1 (configuration not stated)	-0.5	-0.9	1.3	-8.5	2.9	85.9*	96.8*	0.5	GFP quench DR=>67.5
Cc1cc(Br)ccc1SCC(=O)OCC(=O)Nc1ncc(C(F)(F)F)cc1Cl	-2.3	-2.5	-0.4	-1.1	3.2	-2.7	.	.
Nn1c(SCC(=O)Nc2ccc(N3CCOCC3)cc2)nnc1-c1ccccc1F	0.2	0.0	-0.9	23.2	.	4.8	.	.
CCc1nc2sc3c(c2c(=O)n1N)CC(C)(C)OC3	-2.0	1.6	0.3	15.4	0.6	0.1	.	.
Cc1ccc(C(=O)Nc2ccccc2Cl)cc1	-0.2	1.6	-1.7	-1.9	-5.3	0.5	.	.
Cn1nc(C(C)(C)C)cc1C(=O)N1CCCC(C)(C(=O)NS(=O)(=O)C2CC2)C1 (configuration not stated)	.	.	.	.	.	-2.2	.	.
CC1=NN(c2ccc(C(=O)O)cc2)C(=O)/C1=C\c1ccc(OC(=O)c2cccs2)cc1	-5.4	-1.0	-3.3	0.4	1.5	10.5*	-1.4	-1.0
CN1CCN(c2nc(-c3ccccc3Cl)nc3ccccc23)CC1	4.5	-1.2	8.2	-8.1	-2.5	0.6	.	.
C#CCOC(=O)CCC(=O)NCCc1ccccc1	10.9	8.7	-4.7	-4.5	-0.2	-3.2	.	.
COc1ccc(-n2nnnc2C(CCc2ccccc2)N2CCN(C/C=C/c3ccccc3)CC2)cc1 (configuration not stated)	.	.	.	.	.	1.2	.	.
